These results are taken from ChEMBL document CHEMBL4393661, “PRODRUGS FOR NITROREDUCTASE BASED CANCER THERAPY- 2: Novel amide/Ntr combinations targeting PC3 cancer cells” (Eur J Med Chem, 2019).

The nature of data set [1]: Cytotoxicity against human PC3 cells assessed as cell viability at 9 to 150 uM measured after 48 hrs by MTT assay relative to control. In kind it is cell-based, PC-3. The conditions noted are these: read-out: Activity. In a few lines:
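They were treated for 48 h at 9, 18, 39, 78 and 150 µM, with 1% DMSO as vehicle control. Viability was read by MTT at 550 nm.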

A short description of data set [2]: Cytotoxicity against human HUVEC cells assessed as cell viability at 9 to 150 uM measured after 48 hrs by MTT assay relative to control. In kind it is cell-based. The conditions noted are these: read-out: Activity. An outline of the steps:
(§1)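 Hep3B and HUVEC cells were grown in high-glucose medium with 10% heat-inactivated FBS and 2 mM glutamine at 37 °C in 5% CO2. Cells were seeded at 5x10^4 per well and left 24 h to attach. They were then exposed for 48 h to 150, 75, 39, 19 and 9 µM, with 1% DMSO as vehicle control. Viability was read by MTT at 550 nm as (OD sample/OD control)×100.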

Data set [3] addresses T1, Putative nitroreductase (Staphylococcus saprophyticus subsp. saprophyticus (strain ATCC 15305 / DSM20229 / NCIMB 8711 / NCTC 7292 / S-41), UniProt Q4A0P1).
T1 sequence (Q4A0P1 whole entry): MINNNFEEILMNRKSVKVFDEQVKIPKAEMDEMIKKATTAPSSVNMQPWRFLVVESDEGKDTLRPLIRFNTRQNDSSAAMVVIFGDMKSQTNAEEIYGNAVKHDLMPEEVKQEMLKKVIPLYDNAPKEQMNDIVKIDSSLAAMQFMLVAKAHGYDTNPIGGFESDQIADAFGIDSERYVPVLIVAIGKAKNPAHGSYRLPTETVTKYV
In words: Prodrug conversion assessed Staphylococcus saprophyticus nitroreductase expressed in Escherichia coli-mediated PP (4-(hydroxyamino)phenyl)(piperidin-1-yl)methanone metabolite formation by measuring retention time of metabolite at 100 uM incubated for 15 mins by HPLC analysis. In kind it is ADME. The conditions noted are these: 0.25 h. In a few lines:
(§2)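 Recombinant Ssap-NtrB, Ni-column purified, was used at 2.5 µg/mL. Substrate at 100 µM was reacted with 200 µM NADH in 25 mM Tris/Cl pH 7.5 with 10% DMSO at 25 °C for 15 min. The reaction was stopped 1:1 with cold acetonitrile and run on C18 RP-HPLC at 1 mL/min with a 20–80% ACN gradient. Peaks were detected at 254 and 340 nm.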

In data set [4] the test system is PC-3. The data set is described as follows: Cytotoxicity in human PC3 cells assessed as reduction in cell viability at 180 nM measured after 48 hrs by SRB assay. In kind it is cell-based. The conditions noted are these: pc-3, 48 h, 0.18 µM. An outline of the steps:
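They were exposed for 48 h to prodrug alone at 180 nM final, without enzyme or NADH, with 25 mM Tris-HCl as vehicle control. Cells were fixed with 12.5% TCA for 1 h at 4 °C, stained with 0.4% SRB and read at 492 nm as % cell survival, in triplicate.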

The target of data set [5] is T1, Putative nitroreductase. The data set is described as follows: Substrate activity at Staphylococcus saprophyticus nitroreductase expressed in Escherichia coli assessed as retention time in the presence of NADPH at 100 uM by HPLC analysis (0 to 5 mins at 20% ACN, 25 to 35 min at 80% ACN, 40 to 45 min at 20% ACN). In kind it is ADME.
For data set [6], the target named is T2, Staphylococcus saprophyticus nitroreductase (Staphylococcus saprophyticus subsp. saprophyticus (strain ATCC 15305 / DSM20229 / NCIMB 8711 / NCTC 7292 / S-41), UniProt Q4A0P1).
T2 sequence (Q4A0P1 whole entry): T1 sequence (Q4A0P1 whole entry)
In words: Substrate activity at Staphylococcus saprophyticus nitroreductase expressed in Escherichia coli assessed as half life […] at 100 uM by HPLC analysis (0 to 5 mins at 20 % ACN, 15 to 22 min at 80% ACN, 27-32 AT 20% ACN). In kind it is ADME.

Data set [7] in a line: Cytotoxicity against human Hep3B cells assessed as cell viability at 9 to 150 uM measured after 48 hrs by MTT assay relative to control. The conditions noted are these: read-out: Activity. In kind it is cell-based, Hep 3B2. An outline of the steps:
as §1

Data set [8] addresses T1, Putative nitroreductase. In words: Prodrug conversion assessed Staphylococcus saprophyticus nitroreductase expressed in Escherichia coli-mediated (4-aminophenyl)(piperidin-1-yl)methanone metabolite formation by measuring retention time in presence of FDH cofactor regeneration system at 100 uM by HPLC analysis. In kind it is ADME. An outline of the steps: (§3)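 This was a coupled regeneration reaction: 100 µM substrate in Tris/Cl pH 7.5 with 5–15% DMSO, plus 100 µM NADH, 10 µM NAD+, 0.1 mg/mL BSA, 200 µM sodium formate, 30 µg/mL Ssap-NtrB and 30 µg/mL Candida methylica FDH, at 25 °C. Aliquots were taken over time, quenched 1:1 with cold acetonitrile and analysed by C18 HPLC using program II (20→80→20% ACN). Peak areas were read at 254 and 340 nm.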

Data set [9] has as its target T1, Putative nitroreductase. The data set is described as follows: Prodrug conversion assessed Staphylococcus saprophyticus nitroreductase expressed in Escherichia coli-mediated PP (4-(hydroxyamino)phenyl)(piperidin-1-yl)methanone metabolite formation by measuring retention time in presence of FDH cofactor regeneration system at 100 uM by HPLC analysis. In kind it is ADME. In a few lines:
as §3

The subject of data set [10] is PC-3. In words: Cytotoxicity against human PC3 cells assessed as reduction in cell viability measured after 48 hrs in presence of Staphylococcus saprophyticus nitroreductase and NADH by SRB assay. The conditions noted are these: PC-3, 48 h. In kind it is cell-based. In a few lines: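 Prodrug at 180, 18 or 1.8 nM was premixed with Ssap-NtrB (31 µg/mL final) and NADH (600 µM final; 900 µM for CB1954) in 25 mM Tris-HCl pH 7.5, then added for 48 h under aerobic conditions. Cells were fixed with 12.5% TCA, stained with SRB and read at 492 nm, in triplicate.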

In data set [11] the target is T1, Putative nitroreductase. The data set is described as follows: Substrate activity at Staphylococcus saprophyticus nitroreductase expressed in Escherichia coli assessed as retention time […] at 100 uM by HPLC analysis (0 to 5 mins at 20 % ACN, 15 to 22 min at 80% ACN, 27-32 AT 20% ACN). In kind it is ADME.
For data set [12], the target named is T2, Staphylococcus saprophyticus nitroreductase. In words: Substrate activity at Staphylococcus saprophyticus nitroreductase expressed in Escherichia coli assessed as half life […] at 100 uM by HPLC analysis (0 to 5 mins at 20% ACN, 25 to 35 min at 80% ACN, 40 to 45 min at 20% ACN). In kind it is ADME.
The nature of data set [13]: Solubility of the compound in 15% DMSO. In kind it is physicochemical.
Data set [14] deals with T1, Putative nitroreductase. The data set is described as follows: Prodrug conversion assessed Staphylococcus saprophyticus nitroreductase expressed in Escherichia coli-mediated (4-(hydroxyamino)phenyl)(morpholino)methanone metabolite formation by measuring retention time of metabolite at 100 uM incubated for 15 mins by HPLC analysis. In kind it is ADME. The conditions noted are these: 0.25 h. An outline of the steps: as §2

The target in data set [15] is T3, Oxygen-insensitive NAD(P)H nitroreductase (Escherichia coli K-12, UniProt P38489).
T3 sequence (P38489 whole entry): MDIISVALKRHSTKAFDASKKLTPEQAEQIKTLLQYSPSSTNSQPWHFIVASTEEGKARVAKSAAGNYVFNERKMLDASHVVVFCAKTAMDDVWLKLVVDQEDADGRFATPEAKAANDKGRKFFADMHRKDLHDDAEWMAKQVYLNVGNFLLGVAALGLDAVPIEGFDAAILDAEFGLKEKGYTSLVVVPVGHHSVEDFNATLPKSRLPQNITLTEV
The data set is described as follows: Substrate activity at Escherichia coli nitroreductase nfsB assessed as ratio of Kcat/Km up to 80 mM using NADH as cofactor relative to CB1954/NfsB. In kind it is ADME.

Data set [16] has as its target T3, Oxygen-insensitive NAD(P)H nitroreductase. In words: Substrate activity at Escherichia coli nitroreductase nfsB assessed as ratio of Kcat/Km using NADH as cofactor in Tris-Cl buffer at pH 7.5 by spectrophotometric method. In kind it is ADME.
Data set [17] deals with T1, Putative nitroreductase. In words: Substrate activity at Staphylococcus saprophyticus nitroreductase assessed as Kcat using NADPH as cofactor in presence of Tris-Cl buffer at pH 7.5 by spectrophotometric method. In kind it is ADME. In a few lines:
(§4)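 Michaelis–Menten parameters for recombinant Ssap-NtrB were measured spectrophotometrically at 25 °C in 25 mM Tris-Cl buffer pH 7.5 containing 5% DMSO as cosolvent.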

Data set [18] has as its target T1, Putative nitroreductase. The data set is described as follows: Substrate activity at Staphylococcus saprophyticus nitroreductase assessed as ratio of Kcat/Km using NADPH as cofactor in presence of Tris-Cl buffer at pH 7.5 by spectrophotometric method. In kind it is ADME. An outline of the steps:
as §4

The target of data set [19] is T4, Escherichia coli nitroreductase nfsB (oxygen-insensitive NAD(P)H nitroreductase) (Escherichia coli K-12, UniProt P38489).
T4 sequence (P38489 whole entry): T3 sequence (P38489 whole entry)
In words: Substrate activity at Escherichia coli nitroreductase nfsB assessed as Km using NADH as cofactor in Tris-Cl buffer at pH 7.5 by spectrophotometric method. In kind it is ADME.

Data set [20] has as its target T2, Staphylococcus saprophyticus nitroreductase. The data set is described as follows: Substrate activity at Staphylococcus saprophyticus nitroreductase assessed as Km using NADPH as cofactor in presence of Tris-Cl buffer at pH 7.5 by spectrophotometric method. In kind it is ADME. In a few lines: as §4

Regarding `O=C(c1ccc([N+](=O)[O-])cc1)N1CCCCC1`, the viability at 48 h, up to 150 µM in data set [1], in [2] and in data set [7] was over 80% throughout. Moreover, the Retention_time in data set [3] is 15.99 min; in [5], 17.81 min; in data set [8], 22.3 min; in data set [9], 14 min; in data set [11], 18.22 min. In [4], the Activity result is reported as “Non-Toxic”. In addition, the half-life in [6] was under 90 min. Also, in data set [10], the IC50 worked out at 1.81 nM. In addition, the half-life at 100 µM in data set [12] is under 1.2 min. Moreover, the solubility result in data set [13] is on record as “Soluble”.

Take `O=C(c1ccc(NO)cc1)N1CCOCC1`: the Retention_time in [14] came out at 11.71 min.

For `CS(=O)(=O)OCCN(CCBr)c1c(C(=O)NCCO)cc([N+](=O)[O-])cc1[N+](=O)[O-]`, the “fold change (FC)” value in [15] came to 2.32.

As to `NC(=O)c1cc(N(CCCl)CCCl)c([N+](=O)[O-])cc1[N+](=O)[O-]`, the Kcat/Km in data set [16] was 10560 s⁻¹ M⁻¹; in data set [18], 9350 s⁻¹ M⁻¹. The “fold change (FC)” value in data set [15] is 1.89. The Kcat in [17] worked out at 0.8 s⁻¹. Besides, the figures for the Km in data set [19] and in [20] were 2.5 mM and 82.4 µM, respectively.
